Source: ChEMBL document CHEMBL1154004, “Relationships between the structures of flavanone derivatives and their effects in enhancing early growth response-1 gene expression” (2009)
The source made the active and inactive calls. The rule behind the calls is not given here.

test system: HeLa; experiment: Increase in EGR1 mRNA expression in human HeLa cells after 1 hr by Western blotting; type: functional, cell-based; details: in the assay text read “EGR1 protein expression” for “EGR1 mRNA expression”
How it was run: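 Human cervix carcinoma HeLa cells were left untreated or exposed to compound at 10, 20 or 40 for 1 h. Egr-1 protein level was then examined by Western blot.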

SMILES | Activity
O=C1CC(c2ccccc2O)Oc2ccccc21 (centres undefined) [2'-HYDROXY-FLAVANONE] | Active
O=C1CC(c2cccc(O)c2)Oc2ccccc21 (centres undefined) [3'-HYDROXYFLAVANONE] | Active

test system: HEK293; experiment: Increase in EGR1 mRNA expression in human HEK293 cells at 20 ug/mL after 6 to 12 hrs by dual-glo luciferase assay relative to control; type: functional; details: not given
How it was run: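 Egr-1 promoter reporter assay after transient transfection. Activity is the level with compound divided by the compound-free control level, with the control set at 1.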

SMILES | fold change (FC)
COc1cc(OC)c2c(c1)OC(c1ccccc1)CC2=O (centres undefined) [DIMETHYLPINOCEMBRIN] | 1.9
O=C1CC(c2ccccc2)Oc2c(Cl)cccc21 (centres undefined) | 1.7
O=C1c2ccc(O)cc2OC(c2ccc(O)c(O)c2)C1O (centres undefined) | 1.3
O=C1c2c(O)cc(O)cc2OC(c2ccc(O)c(O)c2)C1O (centres undefined) [TAXIFOLIN] | 1.3
COc1ccc(C2CC(=O)c3c(OC)cc(OC)cc3O2)cc1 (centres undefined) | 0.7
COc1cccc(C2CC(=O)c3cc(OC)ccc3O2)c1 (centres undefined) | 2.5
O=C1C[C@@H](c2ccc(O)c(O)c2)Oc2cc(O)cc(O)c21 [ERIODICTYOL] | 2.1
O=C1CC(c2ccccc2)Oc2cc(O)ccc21 (centres undefined) [7-HYDROXYFLAVANONE] | 2.1
COc1ccc(C2CC(=O)c3ccccc3O2)cc1 (centres undefined) | 1.2
O=C1c2ccc(O)cc2O[C@@H](c2cc(O)c(O)c(O)c2)[C@@H]1O [DIHYDROROBINETIN] | 0.7
COc1cc(O)cc2c1C(=O)CC(c1ccccc1)O2 (centres undefined) | 1
O=C1CC(c2ccccc2O)Oc2ccccc21 (centres undefined) [2'-HYDROXY-FLAVANONE] | 4.2
COc1cc(C2CC(=O)c3ccccc3O2)ccc1O (centres undefined) | 5.1
Cc1ccc(C2CC(=O)c3cccc(Cl)c3O2)cc1 (centres undefined) | 1.3
O=C1CC(c2ccccc2)Oc2ccc(O)cc21 (centres undefined) | 1.3
COc1cc(O)c2c(c1)OC(c1ccc(O)cc1)CC2=O (centres undefined) | 0.4
COc1ccc([C@@H]2CC(=O)c3c(O)cc(O)cc3O2)cc1O [HESPERETIN] | 2.4
O=C1CC(c2ccccc2)Oc2ccccc21 (centres undefined) [FLAVANONE] | 2.3
O=C1C[C@@H](c2ccccc2)Oc2cc(O)cc(O)c21 [PINOCEMBRIN] | 0.4

SMILES | fold change (FC)
COc1cccc2c1C(=O)CC(c1ccccc1)O2 (centres undefined) | 3.6
COc1cc(O)c2c(c1)O[C@H](c1ccccc1)CC2=O [PINOSTROBIN] | 1.6
COc1ccc(C2CC(=O)c3ccccc3O2)cc1OC (centres undefined) | 4.3
COc1cc(C2CC(=O)c3c(O)cc(O)cc3O2)cc(OC)c1OC (centres undefined) | 1.2
O=C1CC(c2ccc(F)cc2)Oc2c(Cl)cccc21 (centres undefined) | 2.4
Cc1ccc(C2CC(=O)c3cc(Cl)ccc3O2)cc1 (centres undefined) | 0.8
O=C1C[C@@H](c2ccc(O)cc2)Oc2cc(O)cc(O)c21 [NARINGENIN] | 1.2
COc1ccc(C2CC(=O)c3cc(Cl)ccc3O2)cc1OC (centres undefined) | 0.7
COc1cc([C@@H]2CC(=O)c3c(O)cc(O)cc3O2)ccc1O [HOMOERIODICTYOL] | 1.2
O=C1CC(c2cccc(O)c2)Oc2ccccc21 (centres undefined) [3'-HYDROXYFLAVANONE] | 6.7
COc1ccc2c(c1)OC(c1cc(OC)c(OC)c(OC)c1)CC2=O (centres undefined) | 1
O=C1CC(c2ccc(O)cc2)Oc2ccccc21 (centres undefined) [4'-HYDROXY-FLAVANONE] | 1.4
COc1ccc2c(c1)C(=O)CC(c1ccc(OC)c(OC)c1)O2 (centres undefined) | 0.7
COc1ccc2c(c1)OC(c1ccccc1)CC2=O (centres undefined) | 1.1
COc1ccc2c(c1)C(=O)CC(c1ccccc1)O2 (centres undefined) | 1.6
COc1ccc2c(c1)C(=O)CC(c1cccc(OC)c1OC)O2 (centres undefined) | 3.9
O=C1CC(c2ccccc2O)Oc2ccc(O)cc21 (centres undefined) | 1.2
COc1ccc(C2CC(=O)c3cc(OC)ccc3O2)c(OC)c1 (centres undefined) | 1.5
